# According to PMC6842100 (Molecular neurobiology, 2019):
# Tests used:
# [1] = system: in vitro model of the BBB (HBMEC monolayer); experiment: Paracellular marker; type: cell-based, human; details: each SB-3CT concentration (0.1, 0.5, 1, 5, 10μM), data not shown
# How it was run: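 HBMEC were seeded at 100,000 cells/cm² on fibronectin-coated (4 µg/cm²) 0.4 µm-pore inserts (0.3 cm²) to form a polarized monolayer. Inserts holding test compound were exposed to wells with 10 kD lucifer yellow dextran at 37 °C. Basolateral was sampled at time 0 and apical at 0, 30 and 60 min (basolateral-to-apical). Apparent permeability = 1/AC0 × dQ/dt, compared with control.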
# apoE-TR mice = experiment: Mouse Aβ BBB clearance model: human Aβ; type: in vivo; details: SB-3CT 25 mg/kg i.p., plasma human Aβ(1-42) ELISA, n = 4
# LDLR = experiment: Aβ-induced soluble LDLR in HBMEC media upon MMP9 inhibition; type: cell-based, human; details: Aβ(1-42) 2μM plus inhibitor 1μM, 48 hours at 37°C, ELISA, n = 3
# LRP1 = experiment: Aβ-induced soluble LRP1 in HBMEC media upon MMP9 inhibition; type: cell-based, human; details: Aβ(1-42) 2μM plus inhibitor 1μM, 48 hours at 37°C, ELISA, n = 3
# HBMEC = experiment: LDH cytotoxicity assay in HBMEC extracellular media; type: cell-based, human; details: 48 hours at 37°C, data not shown
compound,measurement,setting,value
O=S(=O)(CC1CS1)c1ccc(Oc2ccccc2)cc1 (stereo not shown) [SB-3CT],BBB monolayer integrity: movement of 10kDa lucifer yellow dextran vs control,[1],no difference
same,extent of Aβ BBB elimination in SB-3CT-treated apoE4-TR mice versus apoE3-TR animals,apoE-TR mice,the same as that observed in the apoE3-TR animals
same,reduction of soluble LDLR levels compared to Aβ alone,LDLR,approximately 40%
same,decrease of soluble LRP1 levels compared to Aβ alone,LRP1,approximately 40%
"Aβ(1-42): unlabeled human beta-amyloid (1-42) peptide, purchased from Invitrogen, used in monomeric form",LDH release,HBMEC; 20μM Aβ,significant increase in LDH release
same,cellular toxicity (LDH cytotoxicity assay),HBMEC; Aβ concentrations 0 to 2μM,no cellular toxicity was observed
CNC(=O)[C@@H](NC(=O)[C@H](CC(C)C)[C@H](O)C(=O)NO)C(C)(C)C [marimastat],reduction of soluble LDLR levels compared to Aβ alone,LDLR,approximately 40%
